Reference: ChEMBL document CHEMBL5653630, “Activation of the p53-MDM4 regulatory axis defines the anti-tumour response to PRMT5 inhibition through its role in regulating cellular splicing” (Sci Rep, 2018)
The source made the active and inactive calls. The calls are words filed in the database; no cut-off is given here.

Experiments:
KMS-11 = assay: Antiproliferative activity against human KMS-11 cells assessed as cell growth inhibition incubated for 6 days by celltiter-glo assay; type: functional; conditions: KMS-11, 144 h, time 6 day
Procedure, shortened: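 Cells seeded in 384-well plates at an optimized density and held 24 h. CellTiter-Glo luminescence read at Day 0 and Day 6. Four-parameter fit. gIC50 = midpoint of the growth window between DMSO and T0. Curves required ≥1.5 population doublings.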

Z-138 [1] = assay: Induction of cell cycle arrest in human Z138 cells assessed as decrease in 2n cell population measured upto 1000 nM measured for 2 to 5 days by propidium iodide staining based flow cytometric analysis; type: functional; conditions: time 2-5 day
Z-138 [2] = assay: Induction of cell cycle arrest in human Z138 cells assessed as decrease in 4n cell population measured upto 1000 nM measured for 2 to 5 days by propidium iodide staining based flow cytometric analysis; type: functional; conditions: time 2-5 day
Z-138 [3] = assay: Antitumor activity against human Z138 cells xenografted in mouse at 25 to 50 mg/kg, po BID measured at 14 to 21 days; type: functional, organism-based; conditions: dose lower […], dose upper 50.0 mg/kg, time 14-21 day
[4] = Toxicity in mouse assessed as body weight loss at 25 mg/kg, po pretreated for 21 days followed by treatment holiday for 10 days and further compound treatment for 2 weeks starting from day 32 followed by 1 week treatment holiday; type: organism-based; conditions: in vivo, 504 h, time 21 day
Z-138 [5] = assay: In vivo inhibition of PRMT5 in human Z138 cells xenografted in mouse assessed as increase in GADD45A expression at 100 mg/kg, po BID measured for 7 days; type: functional, organism-based; conditions: time 7.0 day
Z-138 [6] = assay: In vivo inhibition of PRMT5 in human Z138 cells xenografted in mouse assessed as increase in CDKN1 expression at 100 mg/kg, po BID measured for 7 days; type: functional, organism-based; conditions: time 7.0 day
Z-138 [7] = assay: In vivo inhibition of PRMT5 in human Z138 cells xenografted in mouse assessed as increase in p21 expression at 100 mg/kg, po BID measured for 7 days; type: functional, organism-based; conditions: time 7.0 day
NCI-H295R = assay: Antiproliferative activity against human NCI-H295R cells assessed as cell growth inhibition incubated for 10 days; type: functional; conditions: 240 h, time 10 day
[8] = Antiproliferative activity against human C4-1 cells assessed as cell growth inhibition incubated for 10 days; type: functional; conditions: C4-1, 240 h, time 10 day
Procedure, shortened: (§1)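 Cells kept in RPMI-1640 with 10% FBS, 2 mM L-alanyl-L-glutamine and 1 mM Na pyruvate (or a special medium) at 37°C, 5% CO2. Compound added 24 h after seeding, 10 concentrations in 3.16-fold dilution, 0.1% DMSO final. Medium replaced and cells re-dosed at 168 h; 240 h incubation. Nuclei fixed, dye-stained and imaged. gIC50 = growth midway between untreated and time-zero cell counts, from a 4-parameter fit.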

EM-2 = assay: Antiproliferative activity against human EM-2 cells assessed as cell growth inhibition incubated for 10 days; type: functional; conditions: EM-2, 240 h, time 10 day
Procedure, shortened: (§2)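 Outsourced panel run in 384-well plates. Cells were grown in RPMI-1640/10% FBS or a special medium at 37°C, 5% CO2. Compound was added 24 h after seeding as a 10-point, 3.16-fold series in 0.1% DMSO. Medium was refreshed and cells re-dosed at 168 h, with a time-zero plate kept. At 240 h cells were fixed, nuclei stained and imaged. gIC50 is growth midway between untreated and time zero, from a 4-parameter fit.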

[9] = Antiproliferative activity against human RKOE6 cells assessed as cell growth inhibition incubated for 10 days; type: functional; conditions: RKOE6, 240 h, time 10 day
HCT-8 = assay: Antiproliferative activity against human HCT-8 cells assessed as cell growth inhibition incubated for 10 days; type: functional; conditions: HCT-8, 240 h, time 10 day; procedure, shortened: as §2
SR = assay: Antiproliferative activity against human SR cells assessed as cell growth inhibition incubated for 10 days; type: functional; conditions: 240 h, time 10 day
OE33 = assay: Antiproliferative activity against human OE33 cells assessed as cell growth inhibition incubated for 10 days; type: functional; conditions: OE33, 240 h, time 10 day
[10] = Antiproliferative activity against human OCUG-1 cells assessed as cell growth inhibition incubated for 10 days; type: functional; conditions: OCUG-1, 240 h, time 10 day
U-87 MG = assay: Antiproliferative activity against human U-87 MG cells assessed as cell growth inhibition incubated for 10 days; type: functional, U-87MG ATCC; conditions: 240 h, time 10 day
DK-MG = assay: Antiproliferative activity against human DK-MG cells assessed as cell growth inhibition incubated for 10 days; type: functional; conditions: 240 h, time 10 day; procedure, shortened: as §2
T98G = assay: Antiproliferative activity against human T98G cells assessed as cell growth inhibition incubated for 10 days; type: functional; conditions: 240 h, time 10 day
CCF-STTG1 = assay: Antiproliferative activity against human CCF-STTG1 cells assessed as cell growth inhibition incubated for 10 days; type: functional; conditions: CCF-STTG1, 240 h, time 10 day; procedure, shortened: as §1
SW1783 = assay: Antiproliferative activity against human SW1783 cells assessed as cell growth inhibition incubated for 10 days; type: functional; conditions: SW1783, 240 h, time 10 day
U138-MG = assay: Antiproliferative activity against human U138-MG cells assessed as cell growth inhibition incubated for 10 days; type: functional; conditions: 240 h, time 10 day
SCC-25 = assay: Antiproliferative activity against human SCC-25 cells assessed as cell growth inhibition incubated for 10 days; type: functional; conditions: SCC-25, 240 h, time 10 day
D283 Med = assay: Antiproliferative activity against human D283 Med cells assessed as cell growth inhibition incubated for 10 days; type: functional; conditions: 240 h, time 10 day; procedure, shortened: as §2
CHP-212 = assay: Antiproliferative activity against human CHP-212 cells assessed as cell growth inhibition incubated for 10 days; type: functional; conditions: CHP-212, 240 h, time 10 day; procedure, shortened: as §1
MC-IXC = assay: Antiproliferative activity against human MC-IXC cells assessed as cell growth inhibition incubated for 10 days; type: functional; conditions: 240 h, time 10 day
NCI-H596 = assay: Antiproliferative activity against human NCI-H596 cells assessed as cell growth inhibition incubated for 10 days; type: functional; conditions: NCI-H596, 240 h, time 10 day
NCI-H441 = assay: Antiproliferative activity against human NCI-H441 cells assessed as cell growth inhibition incubated for 10 days; type: functional; conditions: NCI-H441, 240 h, time 10 day
Caov-3 cell line = assay: Antiproliferative activity against human Caov-3 cell line assessed as cell growth inhibition incubated for 10 days; type: functional; conditions: Caov-3, 240 h, time 10 day; procedure, shortened: as §2
SK-OV-3 = assay: Antiproliferative activity against human SK-OV-3 cells assessed as cell growth inhibition incubated for 10 days; type: functional; conditions: SK-OV-3, 240 h, time 10 day
DU-145 = assay: Antiproliferative activity against human DU-145 cells assessed as cell growth inhibition incubated for 10 days; type: functional; conditions: DU-145, 240 h, time 10 day; procedure, shortened: as §2
Y79 = assay: Antiproliferative activity against human Y79 cells assessed as cell growth inhibition incubated for 10 days; type: functional; conditions: Y79, 240 h, time 10 day
SW982 = assay: Antiproliferative activity against human SW982 cells assessed as cell growth inhibition incubated for 10 days; type: functional; conditions: SW982, 240 h, time 10 day
SK-LMS-1 = assay: Antiproliferative activity against human SK-LMS-1 cells assessed as cell growth inhibition incubated for 10 days; type: functional; conditions: SK-LMS-1, 240 h, time 10 day
[11] = target: Protein arginine N-methyltransferase 5 (Homo sapiens) (UniProt O14744); assay: Inhibition of PRMT5 in human Z138 cells assessed as effect on FUBP1 level by measuring fold change by LC-MS/MS analysis relative to control; type: cell-based
Sequence of Protein arginine N-methyltransferase 5 (Homo sapiens) (O14744 whole entry): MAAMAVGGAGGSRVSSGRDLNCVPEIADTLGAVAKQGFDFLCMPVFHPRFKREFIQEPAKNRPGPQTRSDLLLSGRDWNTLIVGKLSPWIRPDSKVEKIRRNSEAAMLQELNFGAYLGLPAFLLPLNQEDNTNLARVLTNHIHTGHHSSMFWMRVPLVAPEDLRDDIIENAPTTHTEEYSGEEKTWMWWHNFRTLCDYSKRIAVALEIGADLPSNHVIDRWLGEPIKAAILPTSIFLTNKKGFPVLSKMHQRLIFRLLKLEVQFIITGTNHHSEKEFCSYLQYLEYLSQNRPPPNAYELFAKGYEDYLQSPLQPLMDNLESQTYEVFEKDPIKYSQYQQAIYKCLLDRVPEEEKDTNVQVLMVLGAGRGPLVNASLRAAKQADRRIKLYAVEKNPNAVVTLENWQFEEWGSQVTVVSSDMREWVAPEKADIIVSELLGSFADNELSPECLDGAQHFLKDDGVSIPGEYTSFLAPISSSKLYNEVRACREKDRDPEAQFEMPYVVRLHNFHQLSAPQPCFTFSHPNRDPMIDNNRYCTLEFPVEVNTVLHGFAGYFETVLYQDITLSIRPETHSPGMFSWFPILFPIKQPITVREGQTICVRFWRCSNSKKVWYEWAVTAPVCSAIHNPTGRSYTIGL

CC(=O)N1CCC(Nc2cc(C(=O)NC[C@H](O)CN3CCc4ccccc4C3)ncn2)CC1 [PEMRAMETOSTAT]
GI50 (KMS-11): 66 nM
Activity (Z-138 [1]): Active
Activity (Z-138 [2]): Active
Activity (Z-138 [3]): inactive
Activity [4]: Non-Toxic
inhibition (Z-138 [5]): Active
inhibition (Z-138 [6]): Active
inhibition (Z-138 [7]): Active

O=C(NC[C@H](O)CN1CCc2ccccc2C1)c1ccnc(NC2CCC2)c1
GI50 (NCI-H295R): 10000 nM
GI50 [8]: 139 nM
GI50 (EM-2): 94 nM
GI50 [9]: 210 nM
GI50 (HCT-8): 430 nM
GI50 (SR): 275 nM
GI50 (OE33): 231 nM
GI50 [10]: 379 nM
GI50 (U-87 MG): 67.6 nM
GI50 (DK-MG): 89.5 nM
GI50 (T98G): 27.3 nM
GI50 (CCF-STTG1): 115 nM
GI50 (SW1783): 389 nM
GI50 (U138-MG): 43.3 nM
GI50 (SCC-25): 273 nM
GI50 (D283 Med): 23.5 nM
GI50 (CHP-212): 24 nM
GI50 (MC-IXC): 615 nM
GI50 (NCI-H596): 188 nM
GI50 (NCI-H441): 556 nM
GI50 (Caov-3 cell line): 298 nM
GI50 (SK-OV-3): 52.6 nM
GI50 (DU-145): 151 nM
GI50 (Y79): 113 nM
GI50 (SW982): 56.7 nM
GI50 (SK-LMS-1): 113 nM
fold change (FC) [11]: -6.6
